Published values of several laboratories.
Lines come from different studies, so protocols differ.
JAK1: Tyrosine-protein kinase JAK1 (JAK1, Homo sapiens, UniProt P23458)
JAK1 JH1: Tyrosine-protein kinase JAK1, JH1 (JAK1, Homo sapiens, UniProt P23458)
JAK1 JH2: Tyrosine-protein kinase JAK1, JH2 (JAK1, Homo sapiens, UniProt P23458)

Cn1cc(-c2cccc(N3CCc4c(sc5c4CC(C)(C)C5)C3=O)c2CO)cc(Nc2ccncn2)c1=O — inhibition (JAK1; enzyme activity; inhibitor; 1 µM): -2%
Cc1nn(C)cc1-c1nc2c(N3CCN(Cc4ccc(Cl)cc4)CC3)c(Cl)cnc2[nH]1 — remaining binding (JAK1 JH1; binding; competition with immobilised ligand; 1 µM): 46%
Nc1ncc(-c2nc(N3CCOCC3)nc(N3CCOCC3)n2)c(C(F)F)n1 — remaining binding (JAK1 JH1; binding; competition with immobilised ligand; 10 µM): 90%
COc1ncccc1-c1cnn2ccc(N3CCN(C(=O)OC(C)C)CC3)nc12 — remaining binding (JAK1; binding; competition with immobilised ligand; 1 µM): 100%
N#CC1(c2ccccn2)CCN(Cc2cc(C(=O)O)c(=O)n3ccccc23)CC1 — remaining binding (JAK1 JH2; cell-free assay; competition with immobilised ligand; 1 µM): 84%
O=c1[nH]c2ccccc2n1C1CCN(Cc2ccc(-c3[nH]c4cc5ncnc5cc4nc3-c3ccccc3)cc2)CC1 — remaining signal (JAK1; cell-free assay; 0.5 µM): 94.6%
C#Cc1n[nH]c2c(-c3cn(C(C)c4ccccn4)c(=O)[nH]c3=O)cc(F)cc12 (centres unmarked) — inhibition (JAK1; enzyme activity; inhibitor; 1 µM): -2.3%
CC(C)(C)c1cc(C=C(C#N)C#N)cc(Br)c1O — remaining activity (JAK1; enzyme activity; inhibitor; 0.5 µM): 107%
Cn1cc(-c2cc(F)cc(N3CCn4c(cc5c4CCCC5)C3=O)c2CO)cc(Nc2ccc(N3CCN(C4COC4)CC3)cn2)c1=O — inhibition (JAK1; enzyme activity; inhibitor; 0.1 µM): 6%
Cn1cncc1[C@](O)(COc1ccc(C#N)cc1-c1ccc(OC(F)(F)F)cc1)c1ccc(C#N)cc1 — remaining binding (JAK1 JH2; cell-free assay; competition with immobilised ligand; 1 µM): 70%
COc1cc(Nc2ncc(F)c(Nc3ccc4c(n3)NC(=O)C(C)(C)O4)n2)cc(OC)c1OC — inhibition (JAK1 JH1; binding; competition with immobilised ligand; 10 µM): 100%
